Test results: ChEMBL document CHEMBL4622964, “Designing Dihydrofolate Reductase Inhibitors as X-ray Radiosensitizers to Reverse Radioresistance of Cervical Cancer” (ACS Med Chem Lett, 2020)
pIC50: −log10 of the molar value. The source made the active and inactive calls. The rule behind the calls is not given here.

Tests used:
[1] = Toxicity in BALB/c mouse xenografted with human HeLa cells assessed as liver damage by measuring effect on AST level at 4 mg/kg, iv administered every 3 days for 21 days in presence of 4 Gy X-ray irradiation; format: organism-based; conditions: in vivo
Summary of the method: (§1)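 HeLa xenograft nude mice dosed at 4 mg/kg iv every 3 days over 21 days, alone or with X-rays; blood collected 24 h after last injection for serum biochemistry: ALT, AST (liver), BUN and uric acid (kidney).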

[2] = Toxicity in BALB/c mouse xenografted with human HeLa cells assessed as lung damage at 4 mg/kg, iv administered for every 3 days for 21 days and measured after 24 hrs post last dose in presence of 4 Gy X-ray irradiation by H and E staining based light microscopic analysis; format: organism-based; conditions: in vivo
Summary of the method: (§2)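 HeLa-tumor-bearing nude mice dosed at 4 mg/kg iv every 3 days for 21 days, alone or with X-rays; euthanized 24 h after last injection; heart, liver, lungs, kidneys and spleen sectioned and stained with H&E.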

HeLa [3] = assay: Induction of mitochondrial dysfunction in human HeLa cells assessed as increase in mitochondrial fission at 1 uM after 24 hrs in presence of 4 Gy X-ray irradiation by DAPI staining based fluorescence microscopic analysis; format: functional, cell-based
Summary of the method: (§3)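 HeLa cells treated with 1 μM compound, without or with 4 Gy X-rays; mitochondrial morphology imaged by fluorescence microscopy after MitoTracker and DAPI co-staining.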

[4] = Toxicity in BALB/c mouse xenografted with human HeLa cells assessed as kidney damage at 4 mg/kg, iv administered for every 3 days for 21 days and measured after 24 hrs post last dose by H and E staining based light microscopic analysis; format: organism-based; conditions: in vivo; summary of the method: as §2
[5] = target: T1, Dihydrofolate reductase (Homo sapiens) (UniProt P00374); assay: Inhibition of DHFR in human HeLa cells at 10 uM relative to control; format: cell-based
T1 sequence (whole entry): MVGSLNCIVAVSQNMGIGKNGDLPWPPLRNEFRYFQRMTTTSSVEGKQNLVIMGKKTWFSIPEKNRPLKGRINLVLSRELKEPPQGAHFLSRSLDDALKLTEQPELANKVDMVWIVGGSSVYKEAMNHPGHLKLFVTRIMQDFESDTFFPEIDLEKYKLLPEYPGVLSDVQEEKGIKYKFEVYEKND
Summary of the method: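 HeLa cells treated with compound; DHFR activity assayed in cell lysates, inhibition expressed relative to untreated control.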

HeLa [6] = assay: Antiproliferative activity against human HeLa cells assessed as reduction in cell viability preincubated for 12 hrs followed by 4 Gy irradiation and measured after 60 hrs by MTT assay; format: functional, cell-based; conditions: light or radiation study
Summary of the method: (§4)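 MTT viability assay in HeLa cancer cells, with the test agent alone (0 Gy) or combined with 4 Gy X-rays. IC50 values are in μM. Sensitivity enhancement ratio = IC50(0 Gy)/IC50(4 Gy).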

HeLa [7] = assay: Induction of cell cycle arrest in human HeLa cells assessed as accumulation at SubG1 phase at 1 uM after 48 hrs in presence of 4 Gy X-ray radiation by propidium iodide staining based flow cytometric analysis (reference value: […]); format: functional
HeLa [8] = assay: Induction of reactive oxygen species generation in human HeLa cells incubated with DHE for 30 mins and measured up to 30 mins by fluorescence microscopic analysis; format: functional, cell-based
Summary of the method: (§5)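 HeLa cells pretreated with compound, with or without 4 Gy X-rays, then incubated with dihydroethidium for 30 min; red superoxide-derived fluorescence imaged by fluorescence microscopy, with observation continued over a further 30 min.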

[9] = Toxicity in BALB/c mouse xenografted with human HeLa cells assessed as spleen damage at 4 mg/kg, iv administered for every 3 days for 21 days and measured after 24 hrs post last dose by H and E staining based light microscopic analysis; format: organism-based; conditions: in vivo; summary of the method: as §2
HeLa [10] = assay: Induction of apoptosis in human HeLa cells assessed as caspase-8 activation at 1 uM using […] as substrate after 12 hrs by fluorescence based assay relative to control; format: functional
Summary of the method: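 Caspase-3 and caspase-8 activities were measured in HeLa cells after 12 h at 1 μM, without or with 4 Gy X-rays. Mean ± SD of three independent experiments.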

[11] = Toxicity in BALB/c mouse xenografted with human HeLa cells assessed as kidney damage by measuring effect on uric acid level at 4 mg/kg, iv administered every 3 days for 21 days; format: organism-based; conditions: in vivo; summary of the method: as §1
HeLa [12] = assay: Ratio of IC50 for antiproliferative activity against human HeLa cells assessed as reduction in cell viability incubated for 12 hrs to IC50 for antiproliferative activity against human HeLa cells assessed as reduction in cell viability preincubated for 12 hrs followed by 4 Gy irradiation and measured after 60 hrs by MTT assay; format: functional; summary of the method: as §4
[13] = Toxicity in BALB/c mouse xenografted with human HeLa cells assessed as kidney damage at 4 mg/kg, iv administered for every 3 days for 21 days and measured after 24 hrs post last dose in presence of 4 Gy X-ray irradiation by H and E staining based light microscopic analysis; format: organism-based; conditions: in vivo; summary of the method: as §2
[14] = Toxicity in BALB/c mouse xenografted with human HeLa cells assessed as liver damage at 4 mg/kg, iv administered for every 3 days for 21 days and measured after 24 hrs post last dose by H and E staining based light microscopic analysis; format: organism-based; conditions: in vivo; summary of the method: as §2
HeLa [15] = assay: Induction of mitochondrial dysfunction in human HeLa cells assessed as change in mitochondrial membrane potential at 1 uM incubated for 24 hrs in presence of 4 Gy X-ray irradiation by JC1 staining based flow cytometry (reference value: 4.9%); format: functional
Summary of the method: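 Mitochondrial membrane potential was assessed by JC-1 flow cytometry in HeLa cells treated at 1 μM without or with 4 Gy X-rays. Green fluorescence gives the proportion of cells with lost ΔΨm.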

HeLa [16] = assay: Induction of mitochondrial dysfunction in human HeLa cells assessed as mitochondrial fission at 1 uM after 24 hrs by DAPI staining based fluorescence microscopic analysis; format: functional, cell-based; summary of the method: as §3
[17] = Toxicity in BALB/c mouse xenografted with human HeLa cells assessed as heart damage at 4 mg/kg, iv administered for every 3 days for 21 days and measured after 24 hrs post last dose by H and E staining based light microscopic analysis; format: organism-based; conditions: in vivo; summary of the method: as §2
[18] = Drug localization in cytoplasm of human HeLa cells at 20 uM after 8 hrs by LysoTracker/DAPI staining based fluorescence microscopic analysis; format: ADME, subcellular
Summary of the method: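 HeLa cells pretreated with 20 μM compound; LysoTracker added 2 h and DAPI 30 min before each time point; compound green fluorescence (emission about 510 nm) overlaid with lysosome (red) and nucleus under fluorescence microscope.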

[19] = Cytotoxicity against human Ect1 cells assessed as reduction in cell viability in presence of 4 Gy irradiation by MTT assay; format: cell-based; conditions: light or radiation study
Summary of the method: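 MTT viability assay in Ect1/E6E7 normal ectocervical epithelial cells, with the test agent alone (0 Gy) or combined with 4 Gy X-rays. IC50 values are in μM.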

HeLa [20] = assay: Antiproliferative activity against human HeLa cells assessed as reduction in cell viability incubated for 12 hrs by MTT assay; format: functional, cell-based; summary of the method: as §4
HeLa [21] = assay: Induction of reactive oxygen species generation in human HeLa cells incubated with DHE for 30 mins and measured up to 30 mins in presence of 4 Gy X-ray radiation by fluorescence microscopic analysis; format: functional, cell-based; summary of the method: as §5
HeLa [22] = assay: Inhibition of cell migration in human HeLa cells assessed as reduction in spreading rate at 1 uM after 24 hrs in presence of 4 Gy X-ray irradiation by phase contrast microscopic analysis; format: functional, cell-based
Summary of the method: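 Wound-healing scratch assay on HeLa monolayers, compound with or without 4 Gy X-rays; wound closure recorded by phase-contrast microscopy at set times; migrated cells counted manually; mean ± SD of three independent experiments.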

[23] = Toxicity in BALB/c mouse xenografted with human HeLa cells assessed as liver damage by measuring effect on AST level at 4 mg/kg, iv administered every 3 days for 21 days; format: organism-based; conditions: in vivo; summary of the method: as §1

Nc1nc(N)c2nc3c(nc2n1)-c1cccc2cccc-3c12
Activity [1]: Non-Toxic
Activity [2]: Non-Toxic
Activity (HeLa [3]): Active
Activity [4]: Non-Toxic
inhibition [5]: 76%
pIC50 (HeLa [6]): 6.19
Activity (HeLa [7]): 30.2%
Activity (HeLa [8]): Active
Activity [9]: Non-Toxic
Activity (HeLa [10]): 110%
Activity [11]: Non-Toxic
Ratio IC50 (HeLa [12]): 3.3
Activity [13]: Non-Toxic
Activity [14]: Non-Toxic
Activity (HeLa [15]): 32.3%
Activity (HeLa [16]): Active
Activity [17]: Non-Toxic
Drug uptake [18]: Active
pIC50 [19]: 5.51
pIC50 (HeLa [20]): 5.68
Activity (HeLa [21]): Active
inhibition (HeLa [22]): Active
Activity [23]: Non-Toxic
